# Measurements published in PMC8448143 (Antimicrobial Agents and Chemotherapy, 2021).
# pEC50: −log10 of the molar value. “Also recorded” adds a separate entry of the source. Where two headings read alike, the source gives them in different places.
# Legend:
# [1] = test system: SARS-CoV-2 (2019-nCoV/USA-WA1/2020); experiment: SARS-CoV-2 antiviral assay; format: cell-based; conditions: Vero E6 cells; CC50/EC50
# [2] = test system: SARS-CoV-2 (2019-nCoV/USA-WA1/2020); experiment: SARS-CoV-2 antiviral assay; format: cell-based; conditions: for EC90: Severe acute respiratory syndrome coronavirus 2, in Homo sapiens, 48 h; for Selectivity index: CC50/EC50
# [3] = test system: SARS-CoV-2 (2019-nCoV/USA-WA1/2020); experiment: SARS-CoV-2 antiviral assay; format: cell-based; conditions: for Selectivity index: Huh7.5 cells, CC50/EC50
# in vitro [4] = conditions: African green monkey
# in vitro [5] = conditions: human
# [6] = test system: SARS-CoV-2 (2019-nCoV/USA-WA1/2020); experiment: SARS-CoV-2 antiviral assay; format: cell-based; conditions: for Selectivity index: Calu-3 cells, CC50/EC50
# [7] = test system: SARS-CoV-2 (2019-nCoV/USA-WA1/2020); experiment: SARS-CoV-2 antiviral assay; format: cell-based; conditions: for Selectivity index: Caco-2 cells, CC50/EC50; for pEC50 / EC90: Severe acute respiratory syndrome coronavirus 2, Caco-2, 48 h
# human coronavirus 229E = experiment: microbe, parasite or virus in culture; format: cell-based; conditions: MRC5, 72 h
# [8] = Seven-day oral pharmacokinetics and tolerability in Syrian hamsters; format: in vivo
# How it was run: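 Syrian hamsters in groups of 3 received vehicle or test compound by oral gavage every 12 h for 7 days, at 16.9 or 13.2 mg/kg body weight. Plasma levels of the prodrug and its nucleoside metabolite were followed after dosing. Animals were monitored for adverse clinical signs.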
# in vitro [9] = conditions: both, human, plasma
# in vitro [10] = experiment: in vitro
# in vitro [11] = conditions: human; remark: listed apart in the source
# in vitro [12] = conditions: human; remark: listed apart in the source
# in vitro [13] = conditions: human; remark: listed apart in the source
# [14] = ex vivo; cited from earlier work
# [15] = in vivo, rhesus monkeys; cited from earlier work
# SARS-CoV-2 [16] = conditions: Calu-3 2B4 cells; cited from earlier work
# SARS-CoV-2 [17] = conditions: human alveolar epithelial (HAE) cells; cited from earlier work
# [18] = cited from earlier work
# [19] = Severe acute respiratory syndrome coronavirus 2, Huh7.5, 48 h
# [20] = Severe acute respiratory syndrome coronavirus 2, Calu-3, 48 h
Compound,Selectivity index [1],EC90 [2] [nM],pEC50 [3],Selectivity index [3],"pEC50 [3, 19]","EC90 [3, 19] [nM]",CC50 (in vitro [4]) [nM],CC50 (in vitro [5]) [nM],Selectivity index ([2]; PSC-human lung cells),Selectivity index [6],"pEC50 [6, 20]","EC90 [6, 20] [nM]",Selectivity index [7],pEC50 [7],EC90 [7] [nM],pEC50 (human coronavirus 229E),EC90 (human coronavirus 229E) [nM],CC50 (in vitro [11]) [nM],CC50 (in vitro [12]) [nM],CC50 (in vitro [13]) [nM],other results
"CCCCCCCCCCCCCCCCOCCCOP(=O)(O)OC[C@H]1O[C@@](C#N)(c2ccc3c(N)ncnn23)[C@H](O)[C@@H]1O [HDP-P-RVn, {(2R,3S,4R,5R)-5-(4-aminopyrrolo[2,1-f][1,2, 4]triazin-7-yl)-5-cyano-3,4-dihydroxytetrahydrofuran-2-yl}methyl [3-(hexadecyloxy)propyl] hydrogen phosphate]",>158,940,6.72,>526,> 6.70,400,> 100000,> 100000,,,,,,,,,,,,,
"CCCCCCCCCCCCCCCCCCOC[C@H](COP(=O)(O)OC[C@H]1O[C@@](C#N)(c2ccc3c(N)ncnn23)[C@H](O)[C@@H]1O)OCc1ccccc1 [ODBG-P-RVn, {(2R,3S,4R,5R)-5-(4-aminopyrrolo[2,1-f][1,2, 4]triazin-7-yl)-5-cyano-3,4-dihydroxytetrahydrofuran-2-yl]methyl [(R)-2-(benzyloxy)-3-(octadecyloxy)propyl] hydrogen phosphate]",699,260,,449,> 6.70,150,97900,,410,327,> 6.46,330,295,6.52,330,6.82,540,,,,"tolerability ([8]; Syrian hamsters, oral gavage every 12 h for 7 days, 16.9 and 13.2 mg/kg): well tolerated; also recorded: well tolerated, and no adverse clinical signs were noted; plasma level of ODBG-P-RVn relative to its EC90 ([8]; Syrian hamsters, oral, at 12 h, days 1 and 7, EC90 in all cell lines studied): above the 90% effective concentration (EC90); also recorded: higher than the EC90; Tmax ([8]; Syrian, hamster, plasma, po): 1 h; half-life (in vitro [9]): > 24 h; CC50 (in vitro [10]): 61500 to 98200 nM"
"CCCCCCCCCCCCCCCCCCOCCOP(=O)(O)OC[C@H]1O[C@@](C#N)(c2ccc3c(N)ncnn23)[C@H](O)[C@@H]1O [ODE-P-RVn, {(2R,3S,4R,5R)-5-(4-aminopyrrolo[2,1-f][1,2, 4]triazin-7-yl)-5-cyano-3,4-dihydroxytetrahydrofuran-2-yl}methyl [2-(octadecyloxy)ethyl] hydrogen phosphate]",>333,700,6.72,>526,> 6.70,370,> 100000,> 100000,>454,290,> 6.46,640,>129,6.11,1250,,,> 100000,98700,> 100000,"pEC50 ([2]; PSC-human lung cells, […]): 6.66; pEC50 [6]: 6.47"
"CCC(CC)COC(=O)[C@H](C)N[P@](=O)(OC[C@H]1O[C@@](C#N)(c2ccc3c(N)ncnn23)[C@H](O)[C@@H]1O)Oc1ccccc1 [RDV, remdesivir, reference compound]",,230,,,7.22,120,101000,,,,6.64,310,,6.77,280,7.40,260,,,,"half-life (t1/2) in human plasma [14]: 1.15 h; persistence in plasma after intravenous infusion [15]: less than 2 h; pEC50 (SARS-CoV-2 [16]): 6.55; pEC50 (SARS-CoV-2 [17]): 8.00; persistence in plasma after intravenous infusion ([18]; in vivo, COVID-19 patients): less than 2 h; drop of plasma level after the intravenous infusion stopped ([18]; two patients with COVID-19, 1 h after the infusion stopped): > 90%"
"N#C[C@@]1(c2ccc3c(N)ncnn23)O[C@H](CO)[C@@H](O)[C@H]1O [RVn, remdesivir nucleoside, reference compound]",,2620,,>312,6.49,730,> 100000,> 100000,>135,>666,6.82,180,>104,6.02,1750,,,> 100000,> 100000,> 100000,
